As usually defined, the solubility (kinetic) is solubility judged after dilution from a stock solution rather than from solid.

Converted amounts (≈) assume the structure as drawn.

A short description of the first series: Permeability across apical to basolateral side in MDCK cells pgp knock out incubated up to 180 mins by LC_MS/MS analysis. Type of series: ADME, cell-based, Canis lupus familiaris. The settings on record: dog, read-out: permeability. The gist of the method: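 MDCK cells with the endogenously expressed canine MDR1 gene knocked out; transport measured in the apical-to-basolateral direction; apparent permeability reported in 10^-6 cm/s.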
In the case of `CN1CCN(C(=O)c2ccc([C@H]3[C@@H](F)[C@@H](F)C[C@@H](F)[C@H]3F)cc2)CC1`, the Papp A→B at 3 h amounted to 18.6 ×10⁻⁶ cm/s. The same measure, in the same setting: the value for `O=C(NCC1CCOCC1)c1ccc([C@H]2[C@@H](F)[C@@H](F)C[C@@H](F)[C@H]2F)cc1` was 20.3 ×10⁻⁶ cm/s; that for `CC(C(=O)Nc1ccc(C2CCCCC2)cc1)n1cncn1` (configuration not stated) was 29.5 ×10⁻⁶ cm/s. On the same count and under the same terms, the value for `CN(CCC#N)C(=O)c1ccc([C@H]2[C@@H](F)[C@@H](F)C[C@@H](F)[C@H]2F)cc1` was 8.1 ×10⁻⁶ cm/s; that for `CN(C)CCC(=O)Nc1ccc([C@H]2[C@@H](F)[C@@H](F)C[C@@H](F)[C@H]2F)cc1` was 3.7 ×10⁻⁶ cm/s; that for `O=C(Cn1ccnc1)Nc1ccc(C2CCCCC2)cc1` was 11.1 ×10⁻⁶ cm/s. As for `O=C(c1ccc([C@H]2[C@@H](F)[C@@H](F)C[C@@H](F)[C@H]2F)cc1)N1CC(O)C1`, the Papp A→B at 3 h amounted to 6.7 ×10⁻⁶ cm/s. On the same count and under the same terms, the value for `O=C(Cc1cccnc1)Nc1ccc([C@H]2[C@@H](F)[C@@H](F)C[C@@H](F)[C@H]2F)cc1` was 15 ×10⁻⁶ cm/s. With `N#CCC(=O)Nc1ccc([C@H]2[C@@H](F)[C@@H](F)C[C@@H](F)[C@H]2F)cc1`, the Papp A→B at 3 h was found to be 16 ×10⁻⁶ cm/s. Same read-out and setting: the value for `O=C(NCc1cc[nH]n1)c1ccc([C@H]2[C@@H](F)[C@@H](F)C[C@@H](F)[C@H]2F)cc1` was 2.1 ×10⁻⁶ cm/s; that for `COCCN(C)C(=O)c1ccc([C@H]2[C@@H](F)[C@@H](F)C[C@@H](F)[C@H]2F)cc1` was 9.4 ×10⁻⁶ cm/s; that for `COCCN(C)C(=O)c1ccc(C2CCCCC2)cc1` was 9.4 ×10⁻⁶ cm/s. With `CC(C(=O)Nc1ccc([C@H]2[C@@H](F)[C@@H](F)C[C@@H](F)[C@H]2F)cc1)n1cncn1` (some centres not stated), the Papp A→B at 3 h is 5.5 ×10⁻⁶ cm/s. With `O=C(NCCc1cccnc1)c1ccc(C2CCCCC2)cc1`, the Papp A→B at 3 h came to 23 ×10⁻⁶ cm/s. Turning to `O=C(Cc1cccnc1)Nc1ccc(C2CCCCC2)cc1`, the Papp A→B at 3 h was determined as 19.9 ×10⁻⁶ cm/s. For the molecule `CN(Cc1cccnc1)C(=O)c1ccc(C2CCCCC2)cc1`, the Papp A→B at 3 h was 12.1 ×10⁻⁶ cm/s. Consider `CN1CCN(C(=O)c2ccc([C@H]3[C@@H](F)[C@@H](F)C[C@@H](F)[C@H]3F)cc2)CC1=O`, for which the Papp A→B at 3 h came to 4.5 ×10⁻⁶ cm/s. Same read-out and setting: the value for `COCCC(=O)Nc1ccc([C@H]2[C@@H](F)[C@@H](F)C[C@@H](F)[C@H]2F)cc1` was 18.1 ×10⁻⁶ cm/s. Take `CN(CCC#N)C(=O)c1ccc(C2CCCCC2)cc1`: the Papp A→B at 3 h was 18.7 ×10⁻⁶ cm/s. Consider `COCCC(=O)Nc1ccc(C2CCCCC2)cc1`, for which the Papp A→B at 3 h was determined as 22.2 ×10⁻⁶ cm/s.

For `CN1CCN(C(=O)c2ccc(C3CCCCC3)cc2)CC1`, the Papp A→B at 3 h was 20.3 ×10⁻⁶ cm/s. For `O=C(c1ccc(C2CCCCC2)cc1)N1CC(O)C1`, the Papp A→B at 3 h came to 26 ×10⁻⁶ cm/s. Turning to `CC(=O)N1CC(C(=O)Nc2ccc([C@H]3[C@@H](F)[C@@H](F)C[C@@H](F)[C@H]3F)cc2)C1`, the Papp A→B at 3 h stood at 0.6 ×10⁻⁶ cm/s.

For `O=C(NCCN1CCCC1=O)c1ccc(C2CCCCC2)cc1`, the Papp A→B at 3 h came to 15.5 ×10⁻⁶ cm/s. The same measure, in the same setting: the value for `CC(=O)N1CC(C(=O)Nc2ccc(C3CCCCC3)cc2)C1` was 18.7 ×10⁻⁶ cm/s; that for `CN(C)CCC(=O)Nc1ccc(C2CCCCC2)cc1` was 10.8 ×10⁻⁶ cm/s. Consider `CN1CCN(C(=O)c2ccc(C3CCCCC3)cc2)CC1=O`, for which the Papp A→B at 3 h was 10.9 ×10⁻⁶ cm/s. Consider `CN(Cc1cccnc1)C(=O)c1ccc([C@H]2[C@@H](F)[C@@H](F)C[C@@H](F)[C@H]2F)cc1`, for which the Papp A→B at 3 h was found to be 16.3 ×10⁻⁶ cm/s. In the case of `NC(=O)CCNC(=O)c1ccc(C2CCCCC2)cc1`, the Papp A→B at 3 h turned out to be 14.7 ×10⁻⁶ cm/s.

On to `O=C(NCC1CCOCC1)c1ccc(C2CCCCC2)cc1`, for which the Papp A→B at 3 h is 35.9 ×10⁻⁶ cm/s. Same read-out and setting: the value for `O=C(NCc1cc[nH]n1)c1ccc(C2CCCCC2)cc1` was 16.7 ×10⁻⁶ cm/s; that for `N#CCC(=O)Nc1ccc(C2CCCCC2)cc1` was 18.6 ×10⁻⁶ cm/s; that for `NC(=O)CCNC(=O)c1ccc([C@H]2[C@@H](F)[C@@H](F)C[C@@H](F)[C@H]2F)cc1` was 0.4 ×10⁻⁶ cm/s. Still for that read-out and setting: the value for `O=C(NCCN1CCCC1=O)c1ccc([C@H]2[C@@H](F)[C@@H](F)C[C@@H](F)[C@H]2F)cc1` was 3.5 ×10⁻⁶ cm/s. `O=C(Cn1ccnc1)Nc1ccc([C@H]2[C@@H](F)[C@@H](F)C[C@@H](F)[C@H]2F)cc1`: the Papp A→B at 3 h was determined as 0.9 ×10⁻⁶ cm/s.

A short description of the next series: Kinetic solubility of the compound. Type of series: physicochemical.
Details: not given
For the molecule `NS(=O)(=O)c1cccc(-c2ccc(C3CCCCC3)cc2)c1`, the Kinetic_solubility entry is “Soluble”.

Take `CN1CCC(c2ccc(-c3ccc(C4CCCCC4)cc3)cn2)CC1`: the Kinetic_solubility result was “Soluble”. The molecule `O=C(Nc1ccc([C@H]2[C@@H](F)[C@@H](F)C[C@@H](F)[C@H]2F)cc1)c1cn[nH]c1` came in with a solubility (kinetic) of 136 µM (≈ 46.4 µg/mL). `O=C(Nc1ccc(C2CCCCC2)cc1)c1cn[nH]c1` came in with a Kinetic_solubility of under 1 µM. Regarding `O=C(CC1CCOCC1)Nc1ccc(C2CCCCC2)cc1`, the Kinetic_solubility is under 1 µM. Still for that read-out and setting: the value for `O=C(Cc1cccnc1)Nc1ccc(C2CCCCC2)cc1` was under 1 µM. On the same count and under the same terms, the value for `CN1CCN(C(=O)c2ccc(C3CCCCC3)cc2)CC1` was “Soluble”; that for `O=C(COCC(F)F)Nc1ccc(C2CCCCC2)cc1` was under 1 µM; that for `O=C(c1ccc(C2CCCCC2)cc1)N1CC(O)C1` was “Soluble”. The same measure, in the same setting: the value for `CN1CCN(C(=O)c2ccc(C3CCCCC3)cc2)CC1=O` was “Soluble”; that for `c1ncc(-c2ccc(C3CCCCC3)cc2)cn1` was “Soluble”; that for `O=C(Nc1ccc(C2CCCCC2)cc1)[C@H]1CC1(F)F` was under 1 µM.

Values taken from ChEMBL document CHEMBL5131576, “Turning the Other Cheek: Influence of the cis-Tetrafluorocyclohexyl Motif on Physicochemical and Metabolic Properties” (ACS Med Chem Lett, 2022).
